From PubChem
VIM-2 inhibitor – blocks Pseudomonas aeruginosa VIM-2 metallo-beta-lactamase. purified VIM-2, nitrocefin hydrolysis, epi-absorbance fluorescence. inhibition, % at 5.6 µM. hit rate 0.89% among 290,000. AID 1527;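 active = inhibition above the mean of all tested compounds plus 3 SD, cutoff set per screening run, cut at about 7.5% in these data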;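 also: red hydrolysis product quenches plate fluorescence so inhibitors raise well fluorescence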
TRPML3 agonist – agonists of human TRPML3 channel; Q8TDD5; HEK293 TRPML3-YFP, Fluo-8 calcium fluorescence; 100% = the carbachol control signal; activation, % at 3 µM; hit rate 0.29% among 220,000; AID 1448;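 active = activation above its plate's cutoff, the mean activation of the plate's test wells plus 3 SD, cut at about 12% in these data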
Target sequence (Q8TDD5 whole entry, looked up): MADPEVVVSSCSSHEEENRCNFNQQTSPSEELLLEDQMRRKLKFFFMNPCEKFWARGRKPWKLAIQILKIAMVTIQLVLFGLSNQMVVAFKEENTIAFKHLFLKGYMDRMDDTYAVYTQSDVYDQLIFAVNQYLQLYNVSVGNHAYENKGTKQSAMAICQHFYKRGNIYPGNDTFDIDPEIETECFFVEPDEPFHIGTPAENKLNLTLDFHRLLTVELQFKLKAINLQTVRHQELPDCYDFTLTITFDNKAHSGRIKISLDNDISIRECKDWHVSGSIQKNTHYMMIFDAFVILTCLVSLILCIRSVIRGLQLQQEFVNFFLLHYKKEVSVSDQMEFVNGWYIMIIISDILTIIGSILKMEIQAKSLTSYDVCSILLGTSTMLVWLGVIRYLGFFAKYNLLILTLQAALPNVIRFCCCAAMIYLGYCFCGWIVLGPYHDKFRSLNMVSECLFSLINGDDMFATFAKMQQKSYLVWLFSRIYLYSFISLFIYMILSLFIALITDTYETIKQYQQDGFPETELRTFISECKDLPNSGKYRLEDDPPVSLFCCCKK
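Material: TRPML3-YFP stable HEK293 cells | Dosing: One concentration, 3 µM nominal, 0.3% DMSO | Timing: 125 s total fluorescence read per well | Technique: Fluo-8 calcium dye fluorescence, ex 470-495, em 515-575 nm | Measure: Percent activation from peak-to-basal fluorescence ratio, scaled between DMSO and carbachol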
TRPN1 ag – agonists of zebrafish TRPN1 channel | HEK293 zebrafish TRPN1-YFP, Fluo-8 calcium fluorescence; 100% = response to 87 µM carbachol | activation, % at 3 µM | hit rate 0.18% among 220,000 | AID 1424;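 active = activation above its plate's cutoff, the mean activation of test wells on that plate plus 3 SD, cut at about 19% in these data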
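System: zebrafish TRPN1-YFP in HEK293 cells / Dosing: 3 µM single point / Timing: dye loading 1 h at 37 °C, then 30 min room temperature / Signal: Fluo-8 calcium fluorescence, excitation 470-495 nm, emission 515-575 nm / Read-out basis: percent activation from peak over basal fluorescence ratio, control-normalized / Control set: high carbachol 87 µM, low DMSO alone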
CRFBP-R2 agonist – CRF-BP/CRF-R2 complex agonism | HEK293 CRF-R2/CRF-BP, calcium dye fluorescence (FLIPR); percent of saturating CRF peptide response | activation, % at 13.2 µM | hit rate 0.46% among 350,000 | AID 588473;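 active = activation of at least 50%, plus an integration ratio under a set limit after plate pattern correction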
CRFBP-R2 block – antagonists of CRF-binding protein/CRF-R2 receptor complex; HEK293 CRF-R2/CRF-BP, CRF-induced calcium fluorescence; inhibition, % at 11.8 µM; hit rate 0.59% among 350,000; AID 588475;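 active = inhibition of the ligand-induced calcium signal above about 50% at the single tested concentration, limit read from the data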
IMP-1 inh – blocks Pseudomonas aeruginosa IMP-1 metallo-beta-lactamase | hit rate 0.45% among 290,000 | inhibition, % at 5.6 µM | purified IMP-1, nitrocefin hydrolysis, epi-absorbance fluorescence | AID 1556;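 active = inhibition above the mean plus 3 SD of all compounds in the same screening run, cut at about 4.5% in these data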
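System – purified recombinant IMP-1 beta-lactamase · Input – IMP-1 dispensed at 0.2 nM · Timing – 15 min preincubation plus 25 min reaction at 25 °C · Signal – Epi-absorbance fluorescence, 480 nm excitation, 530 nm emission · Measure – percent IMP-1 inhibition derived from blank-referenced optical density · Controls – Enzyme-plus-DMSO low control, enzyme-free DMSO high control · Replication – singlicate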
A number is an active result; i = inactive; nt = no result shown. Most compounds without a hit are left out; they make up all but 2.1% or so of the library.

SMILES | VIM-2 inhibitor | TRPML3 agonist | TRPN1 ag | CRFBP-R2 agonist | CRFBP-R2 block | IMP-1 inh
O=C(Nc1cccc(Cl)c1)Nc1csc([N+](=O)[O-])c1 | i | 12 | 19 | i | i | i
Cc1cccc(C)c1-n1nnnc1C(C)(C)N1CCN(N=O)CC1 | i | i | i | i | i | i
CC(C)(C)C(=O)Nc1cc(NC(=O)C(C)(C)C)cc(C(=O)Nc2c[nH]c(=O)[nH]c2=O)c1 | nt | nt | nt | i | i | nt
COc1ccc(NS(=O)(=O)c2c(C)n(C)c(=O)n(C)c2=O)cc1OC | i | i | i | i | 82 | i
CC(=O)Nc1ccc(N2C(=O)CSC2c2ccc([N+](=O)[O-])cc2)cc1 (stereo not drawn) | i | nt | nt | i | i | i
CCc1cccc(CC)c1NC(=O)C1CCN(C(=O)c2ccco2)CC1 | i | nt | nt | i | i | i
C=COCCNC(=S)N1CCOCCOCCN(C(=S)NCCOC=C)CCOCC1 | i | i | i | i | i | i
COc1cc(OC)c2ccc(=O)oc2c1C(CCN1CCOCC1)c1ccc2c(c1)OCO2 (stereo not drawn) | nt | nt | nt | i | 76 | nt
O=C1c2ccccc2[C@@H]2C[C@@H](O)[C@H](Nc3ccccc3-c3ccccc3)CCN12 | nt | nt | nt | i | i | nt
NC(CSS(=O)(=O)O)=NCCC12CC3CC(CC(O)(C3)C1)C2 | i | i | i | i | i | 5.4
COc1cc(/C=C/C(=O)O)cc(S(=O)(=O)Nc2ccc3c(c2)CCC3)c1OC | i | nt | nt | i | i | i
Cc1ccc(S(=O)(=O)N2CCCCC2)cc1NC(=O)CSc1ccc2c(c1)OCCO2 | i | i | i | i | i | 7.1
CCOc1ccc(C(=O)NNC(=O)CCNC(=O)c2ccco2)cc1OC | nt | nt | nt | i | 97 | nt
Cc1cc(Cl)ccc1OCC(=O)NNC(=O)c1cccs1 | i | nt | nt | i | i | i
O=C(Nc1cc(C(F)(F)F)ccc1-n1cncn1)c1ccc(Cl)cc1 | i | i | i | i | 81.7 | i
CCC(C)C(NC(=O)c1ccccc1)C(=O)N1CCN(C(=O)c2ccccc2)CC1 (stereo not drawn) | nt | nt | nt | i | i | nt
O=C(OCc1ccc2c(c1)OCO2)c1ccc(S(=O)(=O)N2CCCC2)cc1 | i | i | i | i | 114 | i
COc1ccc(N(CC(=O)NCCC2=CCCCC2)S(=O)(=O)c2c(C)[nH]c(=O)[nH]c2=O)cc1 | i | i | i | i | i | i
O=C(NCCCn1ccnc1)C(=O)NCC1OCCCN1S(=O)(=O)c1ccccc1 (stereo not drawn) | i | i | i | i | i | 10
Cc1nc2ccccc2n2c(O)c(CC(=O)O)cc12 | i | i | i | 89 | i | i
O=S(=O)(NCC1CCCO1)c1ccc(S(=O)(=O)N(Cc2ccc(F)cc2)Cc2ccccn2)cc1 (stereo not drawn) | i | i | i | i | i | i
Cc1ccc(S(=O)(=O)N(CCC(=O)NCc2ccc(S(N)(=O)=O)cc2)c2ccccc2)cc1 | nt | nt | nt | i | i | nt
COc1ccc2cc(C(=O)N3CCCC(Nc4ccc(F)cc4)C3)n(C)c2c1 (stereo not drawn) | i | nt | nt | i | i | i
CCOC(=O)c1c(NC(=O)c2cccc(N3C(=O)CCC3=O)c2)sc2c1CCN(CC)C2 | 7.9 | nt | nt | i | i | i
Cc1ccc(C)c(OCCC(=O)OC(C)C(=O)Nc2c(C)n(C)n(-c3ccccc3)c2=O)c1 (stereo not drawn) | nt | nt | nt | i | i | nt
SMILES | VIM-2 inhibitor | TRPML3 agonist | TRPN1 ag | CRFBP-R2 agonist | CRFBP-R2 block | IMP-1 inh
CCCCN(CC)CCNC(=O)c1cc2c(=O)[nH]c3ccccc3c2s1 | i | nt | nt | i | i | i
C=CCn1cnc2c(nnn2Cc2ccc(F)cc2)c1=O | i | i | i | i | i | i
CC(=O)c1cccc(S(=O)(=O)Nc2ccc3nc(C)sc3c2)c1 | i | i | i | i | i | i
C#CCOCCOCCOCCNc1nc(N2CCN(C(=O)[C@H](CCC(=O)O)n3cc(C(N)Cc4ccc(O)cc4)nn3)CC2)nc(N2CCN(C(=O)[C@H](CCC(=O)O)n3cc(C(N)[C@H](C)CC)nn3)CC2)n1 (stereo partly drawn) | i | i | i | i | i | 5.2
COc1ccc2c(c1)c(=O)oc1cc3occ(C(C)(C)C)c3cc12 | i | i | i | i | i | 22
O=c1[nH]nc(Sc2ncnc3sccc23)n1CCc1ccccc1 | 9.7 | i | i | i | i | i
COc1cccc(C2CCCN2Cc2nc(-c3cnccn3)no2)c1 (stereo not drawn) | i | i | i | i | 116 | i
